Measurements from different studies.
Each line is one published result; the experiments were not run side by side.
RET V804M: Proto-oncogene tyrosine-protein kinase receptor Ret (RET, Homo sapiens, UniProt P07949, V804M)
RET M918T: Proto-oncogene tyrosine-protein kinase receptor Ret (RET, Homo sapiens, UniProt P07949, M918T)
RET V804L: Proto-oncogene tyrosine-protein kinase receptor Ret (RET, Homo sapiens, UniProt P07949, V804L)

O=C(c1ccc(Nc2ncc(Cl)c(-c3cc4ccccc4s3)n2)cc1)N1CCC(N2CCCC2)CC1 — remaining binding (RET V804M; binding; competition with immobilised ligand; 1 µM): 37%
N#Cc1ccc(Nc2ccc3[nH]c(=O)[nH]c3c2)c(Cl)c1 — remaining binding (RET V804M; cell-free assay; competition with immobilised ligand; 1 µM): 93%
CN(C)c1ncc(F)c(-c2cnn3ncccc23)n1 — remaining binding (RET V804M; binding; 1 µM): 100%
O=C(Nc1c[nH]nc1C(=O)NC1CCNCC1)c1cc(F)cc(F)c1 — remaining binding (RET V804M; binding; competition with immobilised ligand; 1 µM): 99%
CN(C)CC#Cc1ccc(OCCCc2sc(N3CCc4cccc(C(=O)Nc5nc6ccccc6s5)c4C3)nc2C(=O)O)c(F)c1 — remaining binding (Proto-oncogene tyrosine-protein kinase receptor Ret (RET, Homo sapiens, UniProt P07949); cell-free assay; competition with immobilised ligand; 1 µM): 100%
C[C@H]1CCN(c2nccc(-c3cnn4ncccc34)n2)C1 — remaining binding (RET M918T; binding; 1 µM): 100%
Cc1cnc(Nc2ccc(C(=O)N3CCC(N4CCCC4)CC3)cc2)nc1-c1cc2ccccc2s1 — remaining binding (RET V804M; binding; competition with immobilised ligand; 1 µM): 25%
Cc1noc([C@H]2C[C@@H](c3ccc(C(F)(F)F)cc3)CN(C(=O)N3CCS(=O)(=O)C3)C2)n1 — remaining binding (RET V804L; cell-free assay; competition with immobilised ligand; 1 µM): 100%
N[C@H]1CCN(c2nccc(-c3cnn4ncccc34)n2)C1 — remaining binding (RET V804M; binding; 1 µM): 100%
COc1cnc(Nc2cccc(S(N)(=O)=O)c2)nc1N1CCN(c2ccccc2)CC1 — remaining binding (RET V804L; binding; competition with immobilised ligand; 1 µM): 73%
COc1cc(-c2cn(C3CCc4c(F)cccc4N(CC(F)(F)F)C3=O)nn2)ccc1-n1cnc(C)c1 (centres unmarked) — remaining binding (RET M918T; cell-free assay; competition with immobilised ligand; 1 µM): 100%
COc1ccnn2ncc(-c3ccnc(N(C)C)n3)c12 — remaining binding (RET M918T; binding; 1 µM): 100%
O=C(Nc1ccc(Oc2ccc(F)cc2)cc1)N1CCc2ncccc2[C@H]1c1ccc(F)cc1 — remaining binding (RET M918T; cell-free assay; competition with immobilised ligand; 1 µM): 100%
Nc1ncc2c(n1)-c1c([nH]c3ccc(C#CC4CC4)cc13)CCCC2 — remaining binding (RET M918T; binding; competition with immobilised ligand; 1 µM): 100%
c1cncc(-c2cccc(Nc3nccc(NC4CCCCC4)n3)c2)c1 — remaining binding (RET V804M; binding; competition with immobilised ligand; 10 µM): 8.8%
Cc1cnn2ncc(-c3ccnc(N(C)C)n3)c2c1 — remaining binding (RET V804L; binding; 1 µM): 100%
COc1cnc(Nc2cccc(S(N)(=O)=O)c2)nc1N1CCN(c2ccccc2)C(=O)C1 — remaining binding (RET M918T; binding; competition with immobilised ligand; 1 µM): 100%
CN(CCCC(F)(F)F)c1nccc(-c2cnn3ncccc23)n1 — remaining binding (RET V804L; binding; 1 µM): 100%
O=C(NCCCN1CCOCC1)c1ccc(Nc2ncc(Cl)c(-c3ccc(Cl)s3)n2)cc1 — remaining binding (RET V804L; binding; competition with immobilised ligand; 1 µM): 13%
COc1cc(-c2cn(C3CCc4ccccc4N(CC(F)(F)F)C3=O)nn2)ccc1-n1ccc(C)n1 (centres unmarked) — remaining binding (RET V804M; cell-free assay; competition with immobilised ligand; 1 µM): 100%
